NPY-Y1 PAM-ag: human NPY-Y1 potentiation or agonism, primary screen; actives 0.37% (n = 220,000); activation, % at 3.6 µM; NPY-Y1 expressing cells, potentiator/agonist activation; AID 1304; in the data active = activation above about 33%, passing the limit was not always enough;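 note: cells stimulated with NPY at EC10 then isoproterenol at EC100; 0% = low agonist plus stimulus and 100% = saturating agonist plus stimulus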
NPY Y1 blocker: blocks the human neuropeptide Y Y1 receptor | P25929 | HEK293-CNG Y1 cells, membrane potential fluorescence; NPY at EC95, then isoproterenol | inhibition, % at 3.6 µM | actives 1% (n = 200,000) | AID 1040;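 active = inhibition above the campaign mean inhibition of all tested compounds plus 3 SD, cut at about 20% in these data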;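 note: 0% = DMSO wells given NPY plus isoproterenol and 100% = isoproterenol alone without NPY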
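Material: Y1- and CNG-channel-expressing HEK293 cells / Probe or stimulus: NPY 25 nM then isoproterenol 1 µM plus Ro 20-1724 25 µM / Doses: 3.6 µM single dose, DMSO 0.4% / Schedule: compound incubation 1 h at room temperature, readout 45 min post-stimulation / Signal: membrane potential fluorescence / Benchmarks: isoproterenol-only wells as full block versus NPY-plus-isoproterenol wells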
EP2 mod: modulators of human EP2 prostaglandin E2 receptor. induction, % at 25 µM. EP2-expressing cells, cAMP HTRF FRET, PGE2 co-stimulation. actives 0.83% (n = 260,000). AID 940;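 active = compounds whose cAMP rise, as percent of the full-agonist control response, exceeds 60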;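 note: rat C6 glioma line stably carrying human EP2 under a CMV promoter; the protocol text gives 20 µM as final concentration; 100% = response of wells given 1 µM PGE2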
Target sequence (P43116 whole entry, looked up): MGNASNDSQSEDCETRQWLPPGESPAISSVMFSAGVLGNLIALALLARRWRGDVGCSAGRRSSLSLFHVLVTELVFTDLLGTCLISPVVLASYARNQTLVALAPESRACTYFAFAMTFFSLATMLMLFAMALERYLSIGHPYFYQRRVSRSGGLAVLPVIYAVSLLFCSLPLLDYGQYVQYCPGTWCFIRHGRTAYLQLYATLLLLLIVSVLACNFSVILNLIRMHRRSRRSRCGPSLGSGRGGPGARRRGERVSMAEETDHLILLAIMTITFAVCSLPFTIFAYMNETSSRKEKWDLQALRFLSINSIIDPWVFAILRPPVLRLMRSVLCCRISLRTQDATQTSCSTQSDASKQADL
NPY Y2 blocker: antagonists of human neuropeptide Y receptor Y2; NPY-Y2 expressing cells, antagonist mode; inhibition, % at 2.7 µM; AID 793; actives 0.99% (n = 140,000); in the data active = inhibition above about 17%;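 note: 0% = vehicle with agonist challenge and 100% = reference antagonist with challenge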
NPY2 pot ag: potentiators or agonists of human neuropeptide Y receptor Y2. cells expressing NPY-Y2, potentiator/agonist read-out. actives 0.45% (n = 220,000). AID 1359. P49146. activation, % at 3.6 µM; in the data active = activation above about 27%;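 note: cells stimulated with NPY near EC25 plus isoproterenol at EC100; 0% = vehicle plus submaximal agonist and 100% = vehicle plus saturating agonist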
EP2 antag: inhibitors of human EP2 prostaglandin E2 receptor | actives 0.52% (n = 260,000) | inhibition, % at 25 µM | C6 glioma cells expressing human EP2, cAMP TR-FRET; cells stimulated with saturating PGE2 | P43116;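 active = percent inhibition above 40 after rounding to a whole number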;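 note: rat C6 glioma host cells with rolipram phosphodiesterase inhibitor present; the protocol text gives 20 µM as final concentration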
EP2 cAMP induct: EP2 receptor cAMP induction, counter-screens negative; shares compounds with EP2 mod; C6 glioma EP2 cells, cAMP HTRF induction; plus low (about EC15) PGE2 agonist; calls only at 20 µM (by protocol); actives 47% (n = 1,300);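 active = cAMP induction above 50% in the main assay while under 30% in all four parallel counter assays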;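 note: rat C6 glioma cells stably expressing human EP2 receptor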
An asterisk follows results filed as active; i = inactive; · = not tested or not shown; + = active, no number; ! = not confirmed by another sample. The list is not random: actives were taken first. Their share in the collection is about 2.8%.

SMILES | NPY-Y1 PAM-ag | NPY Y1 blocker | EP2 mod | NPY Y2 blocker | NPY2 pot ag | EP2 antag | EP2 cAMP induct
COC(=O)[C@@H]1[C@H]2C[C@H]3c4[nH]c5ccccc5c4CCN3C[C@@H]2CC[C@@H]1O | · | · | -1 | · | · | 11 | ·
Cc1cccc(NCc2nc3ccccc3n2Cc2ccccc2)c1 | -6 | 1 | 66* | 3 | 6 | -1 | i
C=CCn1c(COc2ccc3ccccc3c2C)n[nH]c1=S | · | · | -35 | · | · | 12 | ·
CC(=O)c1sc(NC(=O)c2cc3c(C)nn(-c4ccccc4)c3s2)nc1C | 2 | -1 | 19 | 3 | -11 | 7 | ·
Cc1c(C(c2ccccc2O)c2c(C)n(C)n(-c3ccccc3)c2=O)c(=O)n(-c2ccccc2)n1C | 5 | 2 | -21 | · | -1 | 4 | ·
COc1ccc(OC)c([C@@H]2CN(Cc3ccccc3)C[C@H]2NC(=O)c2cccnc2)c1 | · | · | -33 | · | · | 7 | ·
O=C(Cn1nc(-c2cccs2)n(-c2ccncc2)c1=O)N1CCCC1 | · | · | -2 | · | · | · | ·
CCOC(=O)C1=C(C)N(C)C(C)=C(C(=O)OCC)C1c1ccsc1 | -2 | 5 | 72* | · | 11 | 9 | +
Clc1ccc(Cn2c(/C=C/c3ccco3)nc3ccccc32)cc1 | -3 | 2 | 69* | 5 | 2 | 9 | +
COC(=O)c1c(C)nc2ccccc2c1-c1ccccc1 | 15 | -2 | 89* | 5 | 5 | 6 | i
CCOc1cccc(CNc2ccc(O)cc2)c1OCc1ccc(Cl)cc1 | -3 | -7 | 77* | -1 | -2 | 12 | +
CCN(CC)C(=O)CN1CCC(n2cnc3cccnc32)CC1 | · | · | 6 | · | · | · | ·
CCOC(=O)c1ccc(CN(Cc2ccc(C)cc2)S(=O)(=O)c2cccc([N+](=O)[O-])c2)cc1 | -15 | 0 | 65* | 2 | 10 | 4 | i
Cc1ccc(C(=O)NC2CCc3ccccc3C2=O)cc1 (centres undefined) | 11 | 4 | -12 | · | 5 | 5 | ·
COc1ccccc1N1CCN(C(=O)CN2CCC(O)(c3nccn3C)CC2)CC1 | · | · | -13 | · | · | 6 | ·
COc1ccc(C(=O)c2c(C)c3ccccc3n2CC(O)CNC(C)C)cc1 (centres undefined) | -38 | 18 | -15 | 15 | 10 | 12 | ·
OC(COc1ccc(OCc2ccccc2)cc1)CN1CCOCC1 (centres undefined) | -5 | 1 | -17 | 2 | 8 | 7 | ·
COc1cccc(C(=O)N(Cc2ccc3c(c2)OCO3)Cc2cc3cccc(C)c3[nH]c2=O)c1 | · | · | -73 | · | · | 18 | ·
COc1cccc(-c2nc(N3CC(C)CC(C)C3)c3ccccc3n2)c1O (centres undefined) | 7 | 9 | 70* | -1 | 1 | · | +
O=c1c2oc3ccccc3c2[nH]c(=S)n1-c1ccccc1 | -35 | 4 | 71* | 4 | -2 | 13 | i
O=S(=O)(c1ccccc1)c1nc(-c2ccco2)oc1N1CCCCCC1 | -1 | 3 | 68* | 8 | 0 | 15 | i
CCc1nc2c(cnn2-c2ccc(Cl)cc2)c(=O)n1-c1ccc(OC)cc1 | 13 | -1 | 81* | 4 | -4 | 17 | i
O=C(CN1C(=O)[C@H]2CCCN2C(=O)c2ccccc21)NCCc1ccc(F)cc1 | · | · | -36 | · | · | 9 | ·
CCOc1ccc(NC(=O)C(C#N)Cc2cccnc2)cc1 (centres undefined) | · | · | -14 | · | · | 23 | ·
O=C(CC(Sc1ccccc1)c1cccs1)c1ccco1 (centres undefined) | 9 | -1 | 89* | 4 | 10 | 12 | i
SMILES | NPY-Y1 PAM-ag | NPY Y1 blocker | EP2 mod | NPY Y2 blocker | NPY2 pot ag | EP2 antag | EP2 cAMP induct
CCOC(=O)c1c(CC(C)C)csc1/N=C/C1C(=O)CCCC1=O | -4 | 2 | 68* | · | 13 | 1 | i
Cn1c(=O)c(NCCc2ccccc2)c2c3c(cccc31)C(=O)c1ccccc1-2 | 1 | 8 | 77* | 6 | 2 | 2 | +
COc1ccc(-c2cc(C(F)(F)F)nc(N3CCOCC3)n2)cc1OC | 20 | 7 | 70* | 5 | -6 | 6 | +
O=C(Nc1ccc2c(c1)OCO2)c1cccc2c1C(=O)N(C1CCCCC1)C2 | 6 | -3 | 71* | · | -3 | 3 | +
CCN1C(c2ccccc2)C(C)C(=O)C(C)C1c1ccccc1 (centres undefined) | -31 | 14 | 71* | 9 | 2 | 15 | +
CC(=O)c1c(C(C)=O)c(C)n(-c2ccc(C)c(NC(=O)c3ccco3)c2)c1C | · | · | 18 | · | · | 9 | ·
O=c1[nH]c(NCCO)nc2c1C1(CCCCC1)Cc1ccccc1-2 | 2 | -4 | 45 | 2 | 27 | 18 | ·
O=C(C(c1ccccc1)c1ccccc1)N1CCCc2ccccc21 | -14 | 8 | 78* | 8 | 7 | 17 | +
Cn1c(=O)c(NC2CCCCC2)c2c3c(cccc31)C(=O)c1ccccc1-2 | 7 | 4 | 65* | · | -2 | 3 | +
COc1cc2c(cc1OC)/C(=C(\C(=O)Nc1ccccc1)C(=O)N1CCCCC1)NC(C)(C)C2 | · | · | 26 | · | · | 13 | ·
CCOc1ccccc1COC(=O)c1cccc(-n2cnnn2)c1 | -13 | 7 | 71* | -2 | -16 | 6 | i
Cc1cc2ccccn2c1C(=O)c1ccc(Cl)cc1 | 20 | 2 | 65* | -2 | 3 | 6 | i
O=[N+]([O-])c1ccc(Nc2cccc3ccccc23)nc1 | · | · | -72 | · | · | 14 | ·
Cc1cccc(OCC(=O)Nc2ccccc2-c2ccccc2)c1 | -20 | 0 | 71* | 7 | -3 | 6 | +
Nc1ccccc1NC(=O)CN1CCOCC1 | · | · | 4 | · | · | 15 | ·
CCOC(=O)c1ccccc1NC(=O)COc1ccccc1 | -32 | 4 | 79* | 5 | -15 | 8 | i
CC(C)(C)c1nnc(NC(=O)c2ccccc2Br)s1 | · | · | 1 | · | · | 16 | ·
CCOC(=O)c1c(C=O)c(C)n(Cc2ccc(C)cc2)c1C | 5 | 9 | 86* | 11 | -8 | 8 | i
Cc1ccc(Cl)cc1NC1=NC(=S)N(C(C)C)C12CCCCC2 | -12 | 1 | 93* | 0 | -1 | 7 | +
Nc1ccc(SC(F)(F)F)cc1C(=O)c1ccccc1 | -6 | 10 | 69* | 2 | -1 | · | i
O=C(/C(=C/O)N=Nc1ccccc1)c1ccc(Cl)cc1 | 3 | -3 | 73* | · | 0 | 1 | +
Oc1ccc(Cl)cc1CNn1cnnc1 | 3 | 5 | 1 | · | -7 | 0 | ·
